Results taken from ChEMBL document CHEMBL1938372, “Design and synthesis of conformationally constrained inhibitors of non-nucleoside reverse transcriptase” (J Med Chem, 2011).
≈ marks a conversion by molar mass, not a printed value. Calls of active or inactive are those of the source. The rule behind the calls is not given here.

Key:
Rattus norvegicus = experiment: Dose normalised AUC in Sprague-Dawley rat at 10 mg/kg, po by LC-MS analysis; type: ADME, organism-based; parameters: dose 10 mg/kg, route oral; settings: in vivo
Summary of the method: (§1)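 PK in Sprague-Dawley rats (iv solution in DMSO via an indwelling jugular cannula, or oral suspension in aqueous methylcellulose/Methocel) and beagle dogs (iv and oral given crossover, same vehicles). Plasma levels by LC-MS. F from oral versus iv dose-normalized AUC. Average of at least two animals; rat values within 25% of the mean.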

[1] = Volume of distribution in Beagle dog at 0.125 mg/kg, iv; type: ADME, organism-based, Canis lupus familiaris; parameters: dose 0.125 mg/kg, route intravenous; settings: in vivo; summary of the method: as §1
[2] = test system: Human immunodeficiency virus; experiment: Antiviral activity against Human immunodeficiency virus expressing wild type reverse transcriptase infected in human MT4 cells by p24 antigen assay in the presence of 50% normal human serum; type: functional; settings: Human immunodeficiency virus 1, MT4; read-out: CIC95
Summary of the method: (§2)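 MT-4 human T-lymphoid cells in RPMI 1640 with either 10% FBS or 50% NHS; CIC95 taken as the concentration inhibiting virus spread/replication by >95%. Geometric mean of at least two determinations, individual values within 2-fold; SEM given when ≥3 determinations.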

[3] = target: Human immunodeficiency virus type 1 reverse transcriptase (Human immunodeficiency virus 1, UniProt Q72547, Y181C); experiment: Inhibition of Human immunodeficiency virus reverse transcriptase Y181C mutant by SPA assay
Summary of the method: (§3)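 Recombinant HIV-1 RT polymerase scintillation proximity assay run with mutant enzyme, reported as Ki (nM). Values are geometric means of at least two determinations, each within 2-fold of the mean; SEM is given where there were ≥3 determinations.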

[4] = Inhibition of Human immunodeficiency virus reverse transcriptase by SPA assay
[5] = target: Human immunodeficiency virus type 1 reverse transcriptase (Human immunodeficiency virus 1, UniProt Q72547, K103N); experiment: Inhibition of Human immunodeficiency virus reverse transcriptase K103N mutant by SPA assay; summary of the method: as §3
[6] = Half life in Beagle dog at 0.125 mg/kg, iv; type: ADME, organism-based, Canis lupus familiaris; parameters: dose 0.125 mg/kg, route intravenous; settings: in vivo; summary of the method: as §1
[7] = Half life in Sprague-Dawley rat at 10 mg/kg, po and 2 mg/kg, iv; type: ADME, organism-based; settings: in vivo; summary of the method: as §1
[8] = Plasma clearance in Beagle dog at 0.125 mg/kg, iv; type: ADME, organism-based, Canis lupus familiaris; parameters: dose 0.125 mg/kg, route intravenous; summary of the method: as §1
[9] = Bioavailability in Sprague-Dawley rat at 10 mg/kg, po and 2 mg/kg, iv; type: ADME, organism-based; settings: in vivo; summary of the method: as §1
[10] = Plasma clearance in Sprague-Dawley rat at 10 mg/kg, po and 2 mg/kg, iv; type: ADME, organism-based; summary of the method: as §1
[11] = test system: Human immunodeficiency virus; experiment: Antiviral activity against Human immunodeficiency virus expressing reverse transcriptase Y181C mutant infected in human MT4 cells by p24 antigen assay in the presence of 10% FBS; type: functional; settings: Human immunodeficiency virus 1, MT4; read-out: CIC95
Summary of the method: (§4)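 Antiviral spread assay in MT-4 human T-lymphoid cells kept in RPMI 1640 with 10% FBS. Value is the CIC95, the concentration inhibiting virus replication by >95%. Reported as the geometric mean of at least two determinations, all within 2-fold of the mean. Cytotoxicity was checked up to the assay upper limit of 8.3 μM.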

[12] = test system: Human immunodeficiency virus; experiment: Antiviral activity against Human immunodeficiency virus expressing wild type reverse transcriptase infected in human MT4 cells by p24 antigen assay in the presence of 10% FBS; type: functional; settings: Human immunodeficiency virus 1, MT4; read-out: CIC95; summary of the method: as §2
MT4 = experiment: Cytotoxicity against human MT4 cells up to 8.3 uM; type: cell-based
Summary of the method: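 MT-4 cells in RPMI 1640 with 10% FBS or 50% NHS, run alongside the antiviral CIC95 assay; cytotoxicity checked up to the assay upper limit of 8.3 μM.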

[13] = test system: Human immunodeficiency virus; experiment: Antiviral activity against Human immunodeficiency virus expressing reverse transcriptase K103N mutant infected in human MT4 cells by p24 antigen assay in the presence of 10% FBS; type: functional; settings: Human immunodeficiency virus 1, MT4; read-out: CIC95; summary of the method: as §4
[14] = Volume of distribution in Sprague-Dawley rat at 10 mg/kg, po and 2 mg/kg, iv; type: ADME, organism-based; settings: in vivo; summary of the method: as §1
Canis familiaris [15] = experiment: Dose normalised AUC in Beagle dog at 1 mg/kg, po by LC-MS analysis; type: ADME, organism-based, Canis lupus familiaris; parameters: dose 1 mg/kg, route oral; settings: in vivo; summary of the method: as §1
[16] = Bioavailability in Beagle dog at 1 mg/kg, po and 0.25 mg/kg, iv; type: ADME, organism-based, Canis lupus familiaris; settings: in vivo; summary of the method: as §1
[17] = Solubility of the compound in water at pH 2; type: physicochemical
Summary of the method: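 Water solubility of the solid compound measured at pH 2 and at pH 7.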

[18] = Half life in Beagle dog at 2 mg/kg, po and 1 mg/kg, iv; type: ADME, organism-based, Canis lupus familiaris; settings: in vivo; summary of the method: as §1
[19] = Plasma clearance in Beagle dog at 2 mg/kg, po and 1 mg/kg, iv; type: ADME, organism-based, Canis lupus familiaris; summary of the method: as §1
[20] = Volume of distribution in Beagle dog at 2 mg/kg, po and 1 mg/kg, iv; type: ADME, organism-based, Canis lupus familiaris; settings: in vivo; summary of the method: as §1
[21] = test system: Human immunodeficiency virus; experiment: Antiviral activity against Human immunodeficiency virus harboring reverse transcriptase G190A mutant assessed as inhibition of viral replication; type: functional, organism-based
Summary of the method: (§5)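 Phenosense cell culture assay against a panel of clinically derived RT mutant viruses in the presence of 10% FBS. IC50 is the compound concentration blocking 50% of viral replication. Each value is the average of two determinations.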

[22] = test system: Human immunodeficiency virus; experiment: Antiviral activity against wild type Human immunodeficiency virus assessed as inhibition of viral replication; type: functional, organism-based
[23] = test system: Human immunodeficiency virus; experiment: Antiviral activity against Human immunodeficiency virus harboring reverse transcriptase K101E/G190A double mutant assessed as inhibition of viral replication; type: functional, organism-based; summary of the method: as §5
[24] = test system: Human immunodeficiency virus; experiment: Antiviral activity against Human immunodeficiency virus harboring reverse transcriptase K103N/Y181C/G190A triple mutant assessed as inhibition of viral replication; type: functional, organism-based; summary of the method: as §5
[25] = test system: Human immunodeficiency virus; experiment: Antiviral activity against Human immunodeficiency virus harboring reverse transcriptase V106A/G190A/F227L triple mutant assessed as inhibition of viral replication; type: functional, organism-based; summary of the method: as §5
[26] = test system: Human immunodeficiency virus; experiment: Antiviral activity against Human immunodeficiency virus harboring reverse transcriptase K103N mutant assessed as inhibition of viral replication; type: functional, organism-based; summary of the method: as §5
[27] = test system: Human immunodeficiency virus; experiment: Antiviral activity against Human immunodeficiency virus harboring reverse transcriptase K101E/Y181C/G190A triple mutant assessed as inhibition of viral replication; type: functional, organism-based; summary of the method: as §5
[28] = test system: Human immunodeficiency virus; experiment: Antiviral activity against Human immunodeficiency virus harboring reverse transcriptase Y181C mutant assessed as inhibition of viral replication; type: functional, organism-based; summary of the method: as §5
[29] = test system: Human immunodeficiency virus; experiment: Antiviral activity against Human immunodeficiency virus harboring reverse transcriptase G190S mutant assessed as inhibition of viral replication; type: functional, organism-based; summary of the method: as §5
[30] = test system: Human immunodeficiency virus; experiment: Antiviral activity against Human immunodeficiency virus harboring reverse transcriptase L100l/K103N/P225P/H triple mutant assessed as inhibition of viral replication; type: functional, organism-based; summary of the method: as §5
[31] = test system: Human immunodeficiency virus; experiment: Antiviral activity against Human immunodeficiency virus harboring reverse transcriptase L100l mutant assessed as inhibition of viral replication; type: functional, organism-based; summary of the method: as §5
[32] = test system: Human immunodeficiency virus; experiment: Antiviral activity against Human immunodeficiency virus harboring reverse transcriptase Y188L mutant assessed as inhibition of viral replication; type: functional, organism-based; summary of the method: as §5
Canis familiaris [33] = experiment: Dose normalised AUC in Beagle dog at 10 mg/kg, po by LC-MS analysis; type: ADME, organism-based, Canis lupus familiaris; parameters: dose 10 mg/kg, route oral; settings: in vivo; summary of the method: as §1
[34] = test system: Human immunodeficiency virus; experiment: Antiviral activity against multidrug-resistant Human immunodeficiency virus assessed as inhibition of viral replication; type: functional, organism-based; summary of the method: as §5
[35] = test system: Human immunodeficiency virus; experiment: Antiviral activity against Human immunodeficiency virus harboring reverse transcriptase K103N/P225H double mutant assessed as inhibition of viral replication; type: functional, organism-based; summary of the method: as §5

N#Cc1cc(Cl)cc(Oc2c(Cl)ccc3c2nnn3Cc2n[nH]c3nc(N)ccc23)c1
AUC/dose (Rattus norvegicus): 0.02 µM·h | Vd [1]: 0.65 L/kg | IC95 [2]: 36 nM | Ki [3]: 1.2 nM | Ki [4]: 1.1 nM | Ki [5]: 0.94 nM | half-life [6]: 12.8 h | half-life [7]: 4.7 h | clearance [8]: 2.2 mL/min/kg | bioavailability [9]: < 1% | clearance [10]: 11.9 mL/min/kg | IC95 [11]: 37 nM | IC95 [12]: 3 nM | Activity (MT4): Non-toxic | IC95 [13]: 5.8 nM | Vd [14]: 4.4 L/kg

N#Cc1cc(Cl)cc(Oc2cc(OCc3n[nH]c4ncccc34)ccc2Cl)c1
AUC/dose (Rattus norvegicus): 0.1 µM·h | IC95 [2]: 52 nM | Ki [3]: 0.23 nM | AUC/dose (Canis familiaris [15]): 0.14 µM·h | Ki [4]: 0.12 nM | Ki [5]: 0.22 nM | bioavailability [16]: 3% | bioavailability [9]: 7.5% | IC95 [11]: 22 nM | solubility [17]: < 0.1 µg/mL | IC95 [12]: 10 nM | Activity (MT4): Non-toxic | IC95 [13]: 15 nM

N#Cc1cc(Cl)cc(Oc2c(Cl)ccc3c2c(Cl)nn3Cc2n[nH]c3ncccc23)c1
IC95 [2]: > 5000 nM | Ki [3]: 42 nM | Ki [4]: 46 nM | Ki [5]: 28 nM | IC95 [11]: > 2000 nM | IC95 [12]: > 500 nM | Activity (MT4): Non-toxic | IC95 [13]: > 2000 nM

N#Cc1cc(Cl)cc(Oc2c(Cl)ccc3c2ncn3Cc2n[nH]c3ncccc23)c1
AUC/dose (Rattus norvegicus): 0.56 µM·h | half-life [18]: 12.8 h | IC95 [2]: 390 nM | Ki [3]: 3.3 nM | Ki [4]: 2 nM | clearance [19]: 2.2 mL/min/kg | Ki [5]: 5.3 nM | half-life [7]: 2.4 h | Vd [20]: 0.37 L/kg | bioavailability [9]: 36% | clearance [10]: 25.6 mL/min/kg | IC95 [11]: 320 nM | solubility [17]: 10 µg/mL (≈ 23 µM) | IC95 [12]: 23 nM | Activity (MT4): Non-toxic | IC95 [13]: 66 nM | Vd [14]: 3.3 L/kg

N#Cc1cc(Cl)cc(Oc2cc(OCc3n[nH]c4nc(N)ccc34)ccc2Cl)c1
AUC/dose (Rattus norvegicus): 2.3 µM·h | inhibition [21]: Active | inhibition [22]: Active | inhibition [23]: Active | inhibition [24]: Active | IC95 [2]: 26 nM | inhibition [25]: inactive | Ki [4]: 0.2 nM | inhibition [26]: Active | inhibition [27]: Active | inhibition [28]: Active | inhibition [29]: Active | inhibition [30]: Active | inhibition [31]: Active | IC95 [11]: 27 nM | inhibition [32]: inactive | AUC/dose (Canis familiaris [33]): 3.1 µM·h | IC95 [12]: 4.9 nM | inhibition [34]: Active | inhibition [35]: Active | Activity (MT4): Non-toxic | IC95 [13]: 12 nM

NCc1cc(Cl)cc(Oc2c(Cl)ccc3c2nnn3Cc2n[nH]c3ncccc23)c1Cl
IC95 [2]: 281 nM | IC95 [11]: 418 nM | IC95 [12]: 57 nM | Activity (MT4): Non-toxic | IC95 [13]: 232 nM

Cc1nc2c(Oc3cc(Cl)cc(C#N)c3)c(Cl)ccc2n1Cc1n[nH]c2ncccc12
IC95 [2]: > 833 nM | Ki [3]: > 300 nM | Ki [4]: > 300 nM | Ki [5]: > 600 nM | IC95 [12]: > 833 nM | Activity (MT4): Non-toxic
